Test results taken from ChEMBL document CHEMBL4325886, “Synthesis and SAR studies of novel benzodiazepinedione-based inhibitors of Clostridium difficile (C. difficile) toxin B (TcdB)” (Bioorg Med Chem Lett, 2018).

Key:
[1] = Metabolic stability in human liver microsomes assessed as parent compound remaining after 15 mins; type: ADME, Microsome; settings: read-out: Stability
[2] = Metabolic stability in mouse liver microsomes assessed as parent compound remaining after 15 mins; type: ADME, Microsome; settings: read-out: Stability
Toxin B [3] = biological target: T1, Toxin B (Clostridioides difficile, UniProt P18177); assay: Inhibition of Clostridium difficile toxin B […] CHO cells assessed as reduction in caspase 3/7 activation pre-incubated for 1 hr before TcdB addition by luminescence based assay; type: cell-based
Toxin B [4] = biological target: T1, Toxin B; assay: Inhibition of C-terminal 6-His tagged recombinant Clostridium difficile toxin B glucosyltransferase domain assessed as reduction in UDP-glucose hydrolysis activity using UDP-glucose substrate and ADP Alexa633 tracer incubated for 3 hrs by fluorescence polarization assay
Toxin A = Toxin A (Clostridioides difficile, UniProt P16154); assay: Inhibition of Clostridium difficile toxin A […] CHO cells assessed as reduction in caspase 3/7 activation pre-incubated for 1 hr before TcdA addition by luminescence based assay; type: cell-based
[5] = Metabolic stability in mouse plasma assessed as parent compound remaining after 2 hrs; type: ADME, cell-free
Procedure, shortened: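 Compound incubated in mouse plasma for 2 h. Parent compound remaining was measured, and the carboxylic acid hydrolysis product was also monitored.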

[6] = Clearance in CD-1 mouse at 1 mg/kg, iv; type: ADME, organism-based; settings: in vivo
Procedure, shortened: (§1)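 CD-1 mice, single dose. The i.v. dose was 1 mg/kg in 40% PEG400/5% ethanol/55% water (v/v/v). The p.o. dose was 10 mg/kg in 20% PEG400/80% (0.5% (w/v) CMC with 0.25% (v/v) Tween 80) (v/v). Plasma samples were analysed to derive Cl, T1/2, Vz, AUC0-inf, Cmax, Tmax and oral bioavailability F.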

[7] = Elimination half life in CD-1 mouse at 1 mg/kg, iv; type: ADME, organism-based; settings: in vivo, read-out: beta t1/2 (converted); procedure, shortened: as §1
[8] = Apparent volume of distribution during terminal phase in CD-1 mouse at 1 mg/kg, iv; type: ADME, organism-based; settings: in vivo; procedure, shortened: as §1
[9] = AUC (0 to infinity) in CD-1 mouse at 1 mg/kg, iv; type: ADME, organism-based; parameters: dose 1 mg/kg, time infinity, route intravenous; settings: in vivo; procedure, shortened: as §1
[10] = AUC (0 to infinity) in CD-1 mouse at 10 mg/kg, po; type: ADME, organism-based; parameters: dose 10 mg/kg, time infinity, route oral; settings: in vivo; procedure, shortened: as §1
[11] = Cmax in CD-1 mouse at 1 mg/kg, iv; type: ADME, organism-based; parameters: dose 1 mg/kg, route intravenous; settings: in vivo; procedure, shortened: as §1
[12] = Cmax in CD-1 mouse at 10 mg/kg, po; type: ADME, organism-based; parameters: dose 10 mg/kg, route oral; settings: in vivo; procedure, shortened: as §1
[13] = Tmax in CD-1 mouse at 10 mg/kg, po; type: ADME, organism-based; settings: in vivo; procedure, shortened: as §1
[14] = Oral bioavailability in CD-1 mouse at 10 mg/kg; type: ADME, organism-based; settings: in vivo; procedure, shortened: as §1
[15] = Apparent oral clearance in hamster at 10 mg/kg, po; type: ADME, organism-based; settings: cricetinae, in vivo
[16] = Elimination half life in hamster at 10 mg/kg, po; type: ADME, organism-based; settings: cricetinae, in vivo, read-out: beta t1/2 (converted)
[17] = AUC(infinity) in hamster at 10 mg/kg, po; type: ADME, organism-based; parameters: dose 10 mg/kg, time infinity, route oral; settings: cricetinae, in vivo
[18] = Cmax in hamster at 10 mg/kg, po; type: ADME, organism-based; parameters: dose 10 mg/kg, route oral; settings: cricetinae, in vivo
[19] = Tmax in hamster at 10 mg/kg, po; type: ADME, organism-based; settings: cricetinae, in vivo
Clostridioides difficile [20] = assay: Antibacterial activity against Clostridium difficile infected hamster assessed as host survival at 50 mg/kg, po bid treated for 7 days (reference value: 2.3 days); type: functional
Clostridioides difficile [21] = assay: Antibacterial activity against Clostridium difficile infected hamster assessed as host survival at 5 mg/kg, po bid treated for 7 days (reference value: 2.3 days); type: functional

T1 sequence (P18177 whole entry, the tested form may be a part): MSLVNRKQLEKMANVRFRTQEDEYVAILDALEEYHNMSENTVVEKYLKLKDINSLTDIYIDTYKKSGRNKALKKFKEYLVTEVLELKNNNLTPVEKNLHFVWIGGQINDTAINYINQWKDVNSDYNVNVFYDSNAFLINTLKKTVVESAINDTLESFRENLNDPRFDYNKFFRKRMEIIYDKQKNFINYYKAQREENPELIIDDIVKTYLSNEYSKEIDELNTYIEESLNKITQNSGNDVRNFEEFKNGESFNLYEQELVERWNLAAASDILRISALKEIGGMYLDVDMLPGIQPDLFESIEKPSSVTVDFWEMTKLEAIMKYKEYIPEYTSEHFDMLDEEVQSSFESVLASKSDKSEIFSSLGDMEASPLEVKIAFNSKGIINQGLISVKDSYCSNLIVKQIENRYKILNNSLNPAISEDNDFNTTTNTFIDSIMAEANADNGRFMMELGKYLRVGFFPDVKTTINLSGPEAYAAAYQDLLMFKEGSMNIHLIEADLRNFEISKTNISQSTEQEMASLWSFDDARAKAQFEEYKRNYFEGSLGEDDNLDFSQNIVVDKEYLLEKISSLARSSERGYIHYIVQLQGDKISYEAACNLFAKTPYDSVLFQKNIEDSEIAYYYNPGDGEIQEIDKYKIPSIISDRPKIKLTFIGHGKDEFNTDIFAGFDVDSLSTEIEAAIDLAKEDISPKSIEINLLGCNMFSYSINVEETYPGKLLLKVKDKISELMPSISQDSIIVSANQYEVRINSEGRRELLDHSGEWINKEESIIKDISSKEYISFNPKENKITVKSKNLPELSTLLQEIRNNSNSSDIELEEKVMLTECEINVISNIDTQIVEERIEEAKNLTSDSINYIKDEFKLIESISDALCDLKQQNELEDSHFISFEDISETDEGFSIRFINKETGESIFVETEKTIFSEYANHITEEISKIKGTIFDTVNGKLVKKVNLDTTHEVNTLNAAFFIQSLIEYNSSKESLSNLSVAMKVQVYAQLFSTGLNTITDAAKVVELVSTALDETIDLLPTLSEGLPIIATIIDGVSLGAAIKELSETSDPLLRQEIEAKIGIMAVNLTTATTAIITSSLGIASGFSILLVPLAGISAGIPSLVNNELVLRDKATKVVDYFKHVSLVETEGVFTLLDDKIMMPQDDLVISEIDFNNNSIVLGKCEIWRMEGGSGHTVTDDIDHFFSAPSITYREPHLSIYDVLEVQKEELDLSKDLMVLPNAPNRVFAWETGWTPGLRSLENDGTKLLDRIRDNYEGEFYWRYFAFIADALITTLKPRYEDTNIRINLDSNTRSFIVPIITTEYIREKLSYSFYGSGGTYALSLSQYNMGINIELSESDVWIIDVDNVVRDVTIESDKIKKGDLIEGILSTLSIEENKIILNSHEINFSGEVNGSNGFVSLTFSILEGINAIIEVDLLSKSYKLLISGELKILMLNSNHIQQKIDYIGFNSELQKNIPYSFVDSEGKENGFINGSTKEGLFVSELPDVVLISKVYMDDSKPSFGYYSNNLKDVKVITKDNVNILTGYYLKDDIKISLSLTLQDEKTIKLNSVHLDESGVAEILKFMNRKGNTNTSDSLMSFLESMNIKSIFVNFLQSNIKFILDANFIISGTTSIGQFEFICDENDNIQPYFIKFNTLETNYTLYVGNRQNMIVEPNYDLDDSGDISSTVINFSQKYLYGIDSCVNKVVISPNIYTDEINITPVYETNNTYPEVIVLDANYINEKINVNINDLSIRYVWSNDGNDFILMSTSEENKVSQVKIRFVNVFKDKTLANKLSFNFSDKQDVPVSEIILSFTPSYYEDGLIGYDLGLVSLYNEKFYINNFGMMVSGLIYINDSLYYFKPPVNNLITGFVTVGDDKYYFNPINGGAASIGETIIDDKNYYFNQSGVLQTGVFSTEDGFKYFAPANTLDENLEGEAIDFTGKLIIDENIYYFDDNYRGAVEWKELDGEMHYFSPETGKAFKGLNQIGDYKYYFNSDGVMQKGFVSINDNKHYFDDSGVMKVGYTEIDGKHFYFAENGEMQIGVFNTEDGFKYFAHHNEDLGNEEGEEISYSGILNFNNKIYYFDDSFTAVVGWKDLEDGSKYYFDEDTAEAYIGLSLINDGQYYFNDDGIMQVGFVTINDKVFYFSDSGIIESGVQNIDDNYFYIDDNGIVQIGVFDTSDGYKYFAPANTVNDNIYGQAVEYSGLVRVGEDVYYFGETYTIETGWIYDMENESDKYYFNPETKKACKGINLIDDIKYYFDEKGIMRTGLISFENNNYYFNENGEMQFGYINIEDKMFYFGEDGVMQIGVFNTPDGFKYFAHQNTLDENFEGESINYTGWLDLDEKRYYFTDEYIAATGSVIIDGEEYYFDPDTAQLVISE
Toxin A, sequence (P16154 whole entry): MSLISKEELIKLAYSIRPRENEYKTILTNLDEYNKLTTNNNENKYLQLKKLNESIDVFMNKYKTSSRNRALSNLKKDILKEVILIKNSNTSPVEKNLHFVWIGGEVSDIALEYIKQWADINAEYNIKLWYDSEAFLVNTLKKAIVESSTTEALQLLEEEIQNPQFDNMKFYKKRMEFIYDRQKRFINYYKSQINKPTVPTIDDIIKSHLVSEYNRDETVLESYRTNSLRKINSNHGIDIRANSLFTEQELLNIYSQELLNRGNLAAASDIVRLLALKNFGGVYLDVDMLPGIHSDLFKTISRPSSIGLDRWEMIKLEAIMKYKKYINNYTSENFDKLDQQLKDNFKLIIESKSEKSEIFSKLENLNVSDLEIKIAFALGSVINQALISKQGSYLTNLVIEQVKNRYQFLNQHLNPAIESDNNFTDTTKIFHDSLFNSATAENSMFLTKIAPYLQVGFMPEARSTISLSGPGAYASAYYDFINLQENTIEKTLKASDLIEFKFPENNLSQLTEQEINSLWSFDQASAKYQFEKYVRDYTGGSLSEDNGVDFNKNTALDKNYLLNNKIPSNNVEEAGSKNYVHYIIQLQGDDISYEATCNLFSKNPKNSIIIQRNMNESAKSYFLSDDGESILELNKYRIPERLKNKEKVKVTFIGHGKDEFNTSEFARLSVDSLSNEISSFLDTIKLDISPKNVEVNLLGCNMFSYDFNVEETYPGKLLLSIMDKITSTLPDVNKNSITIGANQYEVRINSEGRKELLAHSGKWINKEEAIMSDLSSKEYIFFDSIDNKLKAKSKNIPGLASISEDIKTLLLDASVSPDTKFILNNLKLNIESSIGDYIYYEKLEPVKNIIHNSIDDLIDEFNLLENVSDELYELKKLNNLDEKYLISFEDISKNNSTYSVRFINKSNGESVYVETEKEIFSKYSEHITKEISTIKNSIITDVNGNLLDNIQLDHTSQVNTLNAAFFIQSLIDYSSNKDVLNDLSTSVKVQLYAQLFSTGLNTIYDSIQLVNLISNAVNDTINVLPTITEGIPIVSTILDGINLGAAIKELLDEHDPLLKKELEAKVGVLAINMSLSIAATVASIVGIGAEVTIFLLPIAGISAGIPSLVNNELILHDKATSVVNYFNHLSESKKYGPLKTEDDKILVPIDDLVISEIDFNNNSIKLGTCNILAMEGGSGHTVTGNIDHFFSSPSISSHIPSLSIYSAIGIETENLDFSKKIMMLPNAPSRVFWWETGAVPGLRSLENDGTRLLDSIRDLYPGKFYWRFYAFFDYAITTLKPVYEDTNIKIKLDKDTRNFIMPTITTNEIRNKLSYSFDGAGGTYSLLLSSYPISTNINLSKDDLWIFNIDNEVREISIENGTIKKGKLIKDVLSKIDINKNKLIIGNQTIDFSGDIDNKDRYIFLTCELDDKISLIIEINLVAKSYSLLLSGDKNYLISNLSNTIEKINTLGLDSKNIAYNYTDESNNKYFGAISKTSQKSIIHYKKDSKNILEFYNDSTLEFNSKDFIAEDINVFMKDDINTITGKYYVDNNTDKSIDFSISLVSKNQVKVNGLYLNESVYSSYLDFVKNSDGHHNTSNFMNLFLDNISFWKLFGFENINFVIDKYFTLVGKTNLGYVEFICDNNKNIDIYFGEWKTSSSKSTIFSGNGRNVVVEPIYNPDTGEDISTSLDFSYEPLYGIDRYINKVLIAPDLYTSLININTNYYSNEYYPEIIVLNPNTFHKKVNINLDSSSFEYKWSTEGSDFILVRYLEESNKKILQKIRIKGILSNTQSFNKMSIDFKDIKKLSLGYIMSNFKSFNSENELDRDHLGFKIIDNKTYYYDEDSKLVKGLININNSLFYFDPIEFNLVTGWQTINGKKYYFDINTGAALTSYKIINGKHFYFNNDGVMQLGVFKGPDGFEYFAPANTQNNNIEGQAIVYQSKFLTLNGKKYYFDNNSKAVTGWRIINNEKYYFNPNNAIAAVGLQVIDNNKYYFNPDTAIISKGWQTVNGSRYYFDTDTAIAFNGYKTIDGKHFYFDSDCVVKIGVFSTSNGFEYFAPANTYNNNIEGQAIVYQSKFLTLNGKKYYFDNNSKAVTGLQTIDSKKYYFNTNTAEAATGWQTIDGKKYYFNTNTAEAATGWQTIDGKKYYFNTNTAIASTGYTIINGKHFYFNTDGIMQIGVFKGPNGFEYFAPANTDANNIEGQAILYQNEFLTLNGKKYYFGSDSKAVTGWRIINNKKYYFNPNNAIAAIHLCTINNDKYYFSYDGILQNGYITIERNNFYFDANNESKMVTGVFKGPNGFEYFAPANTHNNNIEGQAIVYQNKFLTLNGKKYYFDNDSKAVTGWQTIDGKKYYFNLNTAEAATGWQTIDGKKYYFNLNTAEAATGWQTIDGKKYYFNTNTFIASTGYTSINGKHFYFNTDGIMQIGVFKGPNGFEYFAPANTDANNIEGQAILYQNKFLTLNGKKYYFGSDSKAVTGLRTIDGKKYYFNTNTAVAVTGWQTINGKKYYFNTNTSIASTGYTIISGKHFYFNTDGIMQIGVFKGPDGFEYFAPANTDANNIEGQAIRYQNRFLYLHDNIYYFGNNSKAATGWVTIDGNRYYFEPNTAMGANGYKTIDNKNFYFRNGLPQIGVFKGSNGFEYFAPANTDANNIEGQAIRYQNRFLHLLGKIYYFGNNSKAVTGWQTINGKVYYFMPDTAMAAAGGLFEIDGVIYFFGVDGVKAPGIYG

Structure (SMILES)	remaining at 0.25 h [1] [%]	remaining at 0.25 h [2] [%]	IC50 (Toxin B [3]) [nM]	IC50 (Toxin B [4]) [nM]	IC50 (Toxin A) [nM]	other results
N#Cc1ccc(NC(=O)c2ccc(CN3C(=O)c4ccc(Cl)cc4NC(=O)[C@H]3Cc3ccccn3)cc2Cl)nc1	90	84	52	8		
Cn1cc(C(=O)c2ccc(CN3C(=O)c4ccc(Cl)cc4NC(=O)[C@H]3Cc3ccccn3)cc2)c2ncccc21	67	76	330	6	5300	
Cc1ccc(NC(=O)c2ccc(CN3C(=O)c4ccc(Cl)cc4NC(=O)[C@H]3Cc3ccccn3)cc2Cl)nc1	57	57	24	5	580	
COc1cnc(NC(=O)c2ccc(CN3C(=O)c4ccc(Cl)cc4NC(=O)[C@H]3Cc3ccccn3)cc2)nc1			3			Stability ([5]; 2 h): Unstable
COc1ccc(NC(=O)c2ccc(CN3C(=O)c4ccc(Cl)cc4NC(=O)[C@H]3Cc3ccccn3)cc2C)nc1	68	51	71	10	480	
COc1ccc(NC(=O)c2ccc(CN3C(=O)c4ccc(Cl)cc4NC(=O)[C@H]3Cc3ccccn3)cc2OC)nc1	78	71	130	5	1100	
COc1ccc(NC(=O)c2ccc(CN3C(=O)c4ccc(Cl)cc4NC(=O)[C@H]3Cc3ccccn3)cc2Cl)nc1	100	71	61	5	760	remaining at 2 h ([5]; read-out: Stability): 100%
O=C(O)c1ccc(CN2C(=O)c3ccc(Cl)cc3NC(=O)[C@H]2Cc2ccccn2)cc1				180		
O=C(Nc1ccc(F)cn1)c1ccc(CN2C(=O)c3ccc(Cl)cc3NC(=O)[C@H]2Cc2ccccn2)cc1Cl	88	69	130	4	1800	
Cc1ccc(NC(=O)c2ccc(CN3C(=O)c4ccc(Cl)cc4NC(=O)[C@H]3Cc3ccccn3)cc2C)nc1	61	31	61	7	860	
Cc1cc(CN2C(=O)c3ccc(Cl)cc3NC(=O)[C@H]2Cc2ccccn2)ccc1C(=O)Nc1ccc(C(F)(F)F)cn1	100	99	170	20	2400	
O=C(Nc1ccc(C(F)(F)F)cn1)c1ccc(CN2C(=O)c3ccc(Cl)cc3NC(=O)[C@H]2Cc2ccccn2)cc1Cl	94	92	250	18	6300	clearance [6]: 28 mL/min/kg; half-life [7]: 2.6 h; Vz/F [8]: 6.2 L/kg; AUC(0-inf) [9]: 592 ng·h/mL; AUC(0-inf) [10]: 9420 ng·h/mL; Cmax [11]: 312 ng/mL; Cmax [12]: 1530 ng/mL; Tmax [13]: 0.25 h; F [14]: 159%; CL/F [15]: 7.8 mL/min/kg; half-life [16]: 10 h; AUC(0-inf) [17]: 21500 ng·h/mL; Cmax [18]: 2750 ng/mL; Tmax [19]: 0.25 h; MST (Clostridioides difficile [20]): 12.3 days
CN[C@H](CC(C)C)C(=O)N[C@H]1C(=O)N[C@@H](CC(N)=O)C(=O)N[C@H]2C(=O)N[C@H]3C(=O)N[C@H](C(=O)N[C@H](C(=O)O)c4cc(O)cc(O)c4-c4cc3ccc4O)[C@H](O)c3ccc(c(Cl)c3)Oc3cc2cc(c3O[C@@H]2O[C@H](CO)[C@@H](O)[C@H](O)[C@H]2O[C@H]2C[C@](C)(N)[C@H](O)[C@H](C)O2)Oc2ccc(cc2Cl)[C@H]1O [VANCOMYCIN]						MST (Clostridioides difficile [21]): 12 days
O=C(O)c1ccc(CN2C(=O)c3ccc(Cl)cc3NC(=O)[C@H]2Cc2ccccn2)cc1Cl				480		
O=C(c1ccc(CN2C(=O)c3ccc(Cl)cc3NC(=O)[C@H]2Cc2ccccn2)cc1)c1ccccn1	64	79	4200	45	37000	
COc1cnc(NC(=O)c2ccc(CN3C(=O)c4ccc(Cl)cc4NC(=O)[C@H]3Cc3ccccn3)cc2Cl)cn1	100	68	490	21	3400	
Cc1cccc(C(=O)c2ccc(CN3C(=O)c4ccc(Cl)cc4NC(=O)[C@H]3Cc3ccccn3)cc2)n1	25	3		340		
COc1cc(CN2C(=O)c3ccc(Cl)cc3NC(=O)[C@H]2Cc2ccccn2)ccc1C(=O)Nc1ccc(C)cn1	62	49	1900	9	11000	

Structure (SMILES)	remaining at 0.25 h [1] [%]	remaining at 0.25 h [2] [%]	IC50 (Toxin B [3]) [nM]	IC50 (Toxin B [4]) [nM]	IC50 (Toxin A) [nM]	other results
Cc1cnc(NC(=O)c2ccc(CN3C(=O)c4ccc(Cl)cc4NC(=O)[C@H]3Cc3ccccn3)cc2Cl)cn1	81	79	220	9	2100	
COc1cnc(NC(=O)c2ccc(CN3C(=O)c4ccc(Cl)cc4NC(=O)[C@H]3Cc3ccccn3)cc2Cl)nc1	73	38	53	4	920	
Cc1cnc(NC(=O)c2ccc(CN3C(=O)c4ccc(Cl)cc4NC(=O)[C@H]3Cc3ccccn3)cc2Cl)nc1	79	33	130	4	1500	
O=C(c1ccc(CN2C(=O)c3ccc(Cl)cc3NC(=O)[C@H]2Cc2ccccn2)cc1)c1c[nH]c2cccnc12	87	93	1800	2	18000	
O=C(O)c1c(Cl)cc(CN2C(=O)c3ccc(Cl)cc3NC(=O)[C@H]2Cc2ccccn2)cc1Cl				7400		
O=C(c1ccc(CN2C(=O)c3ccc(Cl)cc3NC(=O)[C@H]2Cc2ccccn2)cc1)c1cccn2ccnc12	44	27	660	8	8100	
Cc1cnc(NC(=O)c2ccc(CN3C(=O)c4ccc(Cl)cc4NC(=O)[C@H]3Cc3ccccn3)cc2C)nc1	74	44	130	4	3000	
Cc1ccc(C(=O)c2ccc(CN3C(=O)c4ccc(Cl)cc4NC(=O)[C@H]3Cc3ccccn3)cc2)nc1	57	68	5900	38	23000	
Cc1cc(CN2C(=O)c3ccc(Cl)cc3NC(=O)[C@H]2Cc2ccccn2)ccc1C(=O)Nc1ccc(F)cn1	85	60	62	8	860	
COc1cnc(NC(=O)c2ccc(CN3C(=O)c4ccc(Cl)cc4NC(=O)[C@H]3Cc3ccccn3)cc2C)nc1	82	39	29	4	690	
Cn1ccnc1C(=O)c1ccc(CN2C(=O)c3ccc(Cl)cc3NC(=O)[C@H]2Cc2ccccn2)cc1	49	33	> 100000	190	> 100000	
Cc1ccnc(C(=O)c2ccc(CN3C(=O)c4ccc(Cl)cc4NC(=O)[C@H]3Cc3ccccn3)cc2)c1	26	48		74		
COc1cc(CN2C(=O)c3ccc(Cl)cc3NC(=O)[C@H]2Cc2ccccn2)ccc1C(=O)Nc1ccc(F)cn1	94	67	1100	14	17000	
Cn1cnc(C(=O)c2ccc(CN3C(=O)c4ccc(Cl)cc4NC(=O)[C@H]3Cc3ccccn3)cc2)c1	44	16	> 100000	230	> 100000	
Cc1cc(CN2C(=O)c3ccc(Cl)cc3NC(=O)[C@H]2Cc2ccccn2)ccc1C(=O)Nc1ccc(C#N)cn1	90	70	78	3		
O=C(c1ccc(CN2C(=O)c3ccc(Cl)cc3NC(=O)[C@H]2Cc2ccccn2)cc1)c1cccn2ncnc12	15	44	1600	61		
COc1cc(CN2C(=O)c3ccc(Cl)cc3NC(=O)[C@H]2Cc2ccccn2)ccc1C(=O)Nc1ccc(C(F)(F)F)cn1	100	83	660	41	31000	
